Results published in ChEMBL document CHEMBL5579857, “Fragment-Based Discovery of Novel MUS81 Inhibitors” (ACS Med Chem Lett, 2024).

Experiments:
[1] = Inhibition of human Avi-tagged MUS81 (246 to 551 residues)/2x8His-tagged EME1 (246 to 570 residues) extracted from Escherichia coli BL21 Gold (DE3) using branched DNA as substrate preincubated for 15 mins followed by substrate addition and measured after 90 mins by FRET assay
Procedure, shortened: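 IC50 is reported as the geometric mean ± SEM of at least three independent determinations.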

[2] = Binding affinity to human Avi-tagged MUS81 (246 to 551 residues)/2x8His-tagged EME1 (246 to 570 residues) extracted from Escherichia coli BL21 Gold (DE3) by SPR analysis
Procedure, shortened: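 Fragments flagged as hits in a DSF screen were taken into SPR against MUS81-EME1 to confirm binding and obtain Kd. Kd is reported as the geometric mean with geometric standard deviation of at least three determinations.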

[3] = target: Voltage-gated inwardly rectifying potassium channel KCNH2 (Homo sapiens, UniProt Q12809); assay: Inhibition of hERG; assay type: toxicity
PDE = assay: Inhibition of PDE (unknown origin); assay type: toxicity, Homo sapiens
[4] = Lipophilicity, logD of the compound in octanol/water at pH 7.4 by shake flask method; assay type: physicochemical
Insulin receptor = Insulin receptor (Homo sapiens, UniProt P06213); assay: Inhibition of INSR (unknown origin); assay type: toxicity
[5] = Kinetic aqueous solubility of the compound at pH 7.4; assay type: physicochemical; settings: buffer
[6] = Metabolic stability in rat hepatocytes assessed as intrinsic clearance measured per million cells; assay type: ADME, cell-based, Hepatocyte; settings: read-out: CLH
[7] = target: T1, Prostaglandin G/H synthase 2 (Homo sapiens, UniProt P35354); assay: Inhibition of COX2 (unknown origin); assay type: toxicity
T1 sequence (P35354 whole entry): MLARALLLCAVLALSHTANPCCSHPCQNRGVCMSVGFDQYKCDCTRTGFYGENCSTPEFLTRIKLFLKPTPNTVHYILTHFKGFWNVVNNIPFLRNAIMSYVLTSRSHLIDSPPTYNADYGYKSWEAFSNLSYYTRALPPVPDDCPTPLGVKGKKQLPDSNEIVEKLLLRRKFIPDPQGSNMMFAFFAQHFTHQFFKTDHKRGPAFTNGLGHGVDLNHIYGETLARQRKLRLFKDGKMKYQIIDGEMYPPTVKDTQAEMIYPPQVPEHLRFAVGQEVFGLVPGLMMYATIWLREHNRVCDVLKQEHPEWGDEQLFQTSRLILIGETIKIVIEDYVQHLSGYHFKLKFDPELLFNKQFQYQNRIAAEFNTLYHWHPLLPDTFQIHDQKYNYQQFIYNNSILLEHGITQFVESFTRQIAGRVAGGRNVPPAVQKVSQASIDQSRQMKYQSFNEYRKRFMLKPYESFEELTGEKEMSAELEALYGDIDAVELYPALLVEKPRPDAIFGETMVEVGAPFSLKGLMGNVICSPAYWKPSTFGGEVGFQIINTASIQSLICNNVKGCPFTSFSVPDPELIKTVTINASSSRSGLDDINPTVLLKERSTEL

[8] = target: Glutamate [NMDA] receptor; assay: Inhibition of NMDA (unknown origin); assay type: toxicity, Homo sapiens
[9] = Metabolic stability in human liver microsomes assessed as intrinsic clearance; assay type: ADME, Microsome
[10] = Efflux ratio of apparent permeability in human Caco-2 cells; assay type: ADME, cell-based
[11] = target: CaV-L (Voltage-gated L-type calcium channel) (Homo sapiens, UniProt O60840+Q01668+Q13698+Q13936); assay: Inhibition of CaV-L (unknown origin); assay type: toxicity
[12] = target: GABA-A receptor; anion channel; assay: Inhibition of GABA (unknown origin); assay type: toxicity, Homo sapiens

Voltage-gated inwardly rectifying potassium channel KCNH2, sequence (Q12809 whole entry): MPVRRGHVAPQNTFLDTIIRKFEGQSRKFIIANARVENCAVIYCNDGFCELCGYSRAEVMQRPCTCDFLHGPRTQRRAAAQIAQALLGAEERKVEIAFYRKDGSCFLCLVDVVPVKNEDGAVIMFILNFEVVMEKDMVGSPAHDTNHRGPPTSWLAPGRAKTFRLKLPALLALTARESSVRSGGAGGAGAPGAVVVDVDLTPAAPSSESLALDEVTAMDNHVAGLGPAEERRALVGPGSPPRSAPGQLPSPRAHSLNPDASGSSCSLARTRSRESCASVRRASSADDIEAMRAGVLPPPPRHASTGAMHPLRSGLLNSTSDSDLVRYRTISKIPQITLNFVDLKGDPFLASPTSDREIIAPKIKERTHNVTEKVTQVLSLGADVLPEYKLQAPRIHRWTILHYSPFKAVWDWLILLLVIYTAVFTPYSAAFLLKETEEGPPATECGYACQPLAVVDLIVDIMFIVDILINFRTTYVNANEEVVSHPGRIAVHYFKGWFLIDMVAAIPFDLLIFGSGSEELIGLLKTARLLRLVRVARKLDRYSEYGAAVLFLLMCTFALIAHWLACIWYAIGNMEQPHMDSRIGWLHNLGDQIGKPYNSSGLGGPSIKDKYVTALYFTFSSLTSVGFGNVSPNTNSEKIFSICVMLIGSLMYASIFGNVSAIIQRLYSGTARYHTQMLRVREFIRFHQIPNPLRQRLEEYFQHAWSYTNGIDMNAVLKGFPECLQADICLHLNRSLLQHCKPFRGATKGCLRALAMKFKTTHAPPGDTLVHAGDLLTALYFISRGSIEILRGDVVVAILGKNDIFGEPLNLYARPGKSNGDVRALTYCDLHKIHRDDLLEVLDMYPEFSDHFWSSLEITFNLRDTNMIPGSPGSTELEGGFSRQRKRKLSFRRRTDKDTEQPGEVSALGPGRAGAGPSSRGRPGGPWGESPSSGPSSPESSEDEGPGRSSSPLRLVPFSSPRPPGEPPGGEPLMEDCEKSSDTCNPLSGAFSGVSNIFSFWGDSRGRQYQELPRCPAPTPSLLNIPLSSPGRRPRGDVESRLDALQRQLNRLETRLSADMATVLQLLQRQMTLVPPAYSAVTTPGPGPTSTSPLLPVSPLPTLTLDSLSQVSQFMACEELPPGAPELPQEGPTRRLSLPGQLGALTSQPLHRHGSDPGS
Insulin receptor, sequence (P06213 28-758 limits assumed): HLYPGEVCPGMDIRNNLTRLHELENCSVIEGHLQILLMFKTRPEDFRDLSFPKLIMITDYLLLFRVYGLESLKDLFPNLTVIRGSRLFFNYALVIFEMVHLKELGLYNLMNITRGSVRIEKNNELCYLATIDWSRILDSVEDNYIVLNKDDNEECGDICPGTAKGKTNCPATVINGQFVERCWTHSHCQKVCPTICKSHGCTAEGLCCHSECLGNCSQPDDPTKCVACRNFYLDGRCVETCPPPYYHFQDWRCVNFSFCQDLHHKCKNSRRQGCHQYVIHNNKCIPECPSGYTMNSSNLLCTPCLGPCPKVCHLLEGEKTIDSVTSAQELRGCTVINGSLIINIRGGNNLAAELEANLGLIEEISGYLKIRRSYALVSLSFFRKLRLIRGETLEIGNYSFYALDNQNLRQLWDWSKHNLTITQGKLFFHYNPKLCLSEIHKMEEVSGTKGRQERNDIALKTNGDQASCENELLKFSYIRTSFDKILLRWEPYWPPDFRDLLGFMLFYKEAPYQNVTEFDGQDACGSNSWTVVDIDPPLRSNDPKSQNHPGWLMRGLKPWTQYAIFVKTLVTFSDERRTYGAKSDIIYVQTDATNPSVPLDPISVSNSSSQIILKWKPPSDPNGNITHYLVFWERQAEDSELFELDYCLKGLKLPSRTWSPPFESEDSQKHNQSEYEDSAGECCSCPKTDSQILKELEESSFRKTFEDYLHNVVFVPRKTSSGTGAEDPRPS
Insulin receptor, sequence (P06213 763-1382 limits assumed): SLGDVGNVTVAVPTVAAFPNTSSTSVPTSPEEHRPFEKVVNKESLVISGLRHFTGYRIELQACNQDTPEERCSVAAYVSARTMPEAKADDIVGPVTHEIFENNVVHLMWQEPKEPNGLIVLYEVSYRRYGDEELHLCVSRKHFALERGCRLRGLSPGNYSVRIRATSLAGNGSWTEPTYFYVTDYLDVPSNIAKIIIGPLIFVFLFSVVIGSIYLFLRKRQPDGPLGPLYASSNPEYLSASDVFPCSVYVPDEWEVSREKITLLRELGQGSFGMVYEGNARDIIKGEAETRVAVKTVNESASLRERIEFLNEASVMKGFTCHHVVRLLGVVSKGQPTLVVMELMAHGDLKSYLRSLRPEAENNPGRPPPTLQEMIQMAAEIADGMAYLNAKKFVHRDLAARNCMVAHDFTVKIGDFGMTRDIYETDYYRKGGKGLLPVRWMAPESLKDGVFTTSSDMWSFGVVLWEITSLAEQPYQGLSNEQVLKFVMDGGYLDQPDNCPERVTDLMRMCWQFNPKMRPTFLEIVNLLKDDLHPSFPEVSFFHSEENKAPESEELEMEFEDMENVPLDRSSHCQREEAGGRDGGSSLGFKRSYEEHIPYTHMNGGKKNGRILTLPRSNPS

IC50 [1] [µM]	SMILES	Kd [2] [µM]	further results
2.1	O=C(O)c1nc(-c2ccc(Cl)cc2)nc(O)c1O	1.1	
2.8	O=C(O)c1nc(C2CCCCC2)nc(O)c1O	2.2	
> 100	COC(=O)c1nc(-c2ccccc2)[nH]c(=O)c1O	56	
> 100	Cc1nc(C(=O)O)c(O)c(=O)[nH]1	44	
5.6	O=C(O)c1nc(-c2cccc(Cl)c2)nc(O)c1O	4.8	
2	O=C(O)c1nc(-c2ccc(Br)cc2)nc(O)c1O	1	
3.9	O=C(O)c1nc(-c2ccccc2)nc(O)c1O	2.3	
2.4	O=C(O)c1nc(-c2ccc(-c3ccccc3)cc2)[nH]c(=O)c1O	0.72	
> 100	CNC(=O)c1nc(-c2ccccc2)[nH]c(=O)c1O	74	
0.27	N#Cc1cc(-c2ccc(C(=O)N3CCNCC3)cc2)ccc1-n1cc(O)c(=O)c(C(=O)O)c1	1.1	IC50 [3]: > 40 µM; IC50 (PDE): > 100 µM; logD [4]: < 0; IC50 (Insulin receptor): > 100 µM; Kinetic_solubility [5]: > 200 µM; hepatocyte CLint [6]: 10 µL/min/1e6 cells; IC50 [7]: > 100 µM; IC50 [8]: > 100 µM; CLH [9]: 7 µL/min/mg; Ratio [10]: 1.1; IC50 [11]: > 100 µM; IC50 [12]: > 100 µM
0.32	O=C(O)c1cn(-c2ccc(-c3ccc(C(=O)N4CCNCC4)cc3)cc2)cc(O)c1=O	0.67	IC50 [3]: > 40 µM; IC50 (PDE): > 100 µM; logD [4]: < 0; IC50 (Insulin receptor): > 100 µM; Kinetic_solubility [5]: > 200 µM; hepatocyte CLint [6]: 11 µL/min/1e6 cells; IC50 [7]: > 100 µM; IC50 [8]: > 100 µM; CLH [9]: < 3 µL/min/mg; Ratio [10]: 1.5; IC50 [11]: > 100 µM; IC50 [12]: > 100 µM
2	O=C(O)c1nc(-c2cccc(-c3ccccc3)c2)[nH]c(=O)c1O	1.8	
4.5	O=C(O)c1nc(-c2ccccc2-c2ccccc2)[nH]c(=O)c1O	4.3	
4.1	O=C(O)c1cc(-c2ccc(-c3ccccc3)cc2)[nH]c(=O)c1O	1.4	
0.66	O=C(O)c1cn(-c2ccc(-c3ccccc3)cc2)cc(O)c1=O	0.79	
0.47	O=C(O)c1cn(-c2ccc(N3CCNCC3)cc2)cc(O)c1=O	2	
0.47	N#Cc1cc(N2CCNCC2)ccc1-n1cc(O)c(=O)c(C(=O)O)c1	1.2	
1.2	O=C(O)c1nc(-c2ccc(N3CCNCC3)cc2)[nH]c(=O)c1O	2.1	
3.8	O=C(O)c1nc(-c2ccccc2Cl)[nH]c(=O)c1O	4	
2.8	N#CCc1ccc(-c2ccccc2-c2nc(C(=O)O)c(O)c(=O)[nH]2)cc1	0.54	
1.5	O=C(O)c1nc(-c2ccc3ccccc3c2)[nH]c(=O)c1O	1.3	
1.1	O=C(O)c1[nH]c(-c2ccc(-c3ccccc3)cc2)cc(=O)c1O	0.43	
> 100	NC(=O)c1nc(-c2ccccc2)[nH]c(=O)c1O	> 100	
> 100	CN(C)C(=O)c1nc(-c2ccccc2)[nH]c(=O)c1O	> 100	
